Results pooled from the literature.
Target: Sodium-dependent noradrenaline transporter (SLC6A2, Homo sapiens, UniProt P23975)

Clc1ccc(C(c2ccc(Cl)cc2)c2nnnn2CCCN2CCC(CCCc3ccccc3)CC2)cc1  inhibition (transporter uptake; inhibitor; HEK293; 1 µM): 10.8%
CCN(Cc1ccccc1C(F)(F)F)C(=O)C1CCN(S(=O)(=O)c2ccc3[nH]ncc3c2)CC1  inhibition (ligand displacement; radioligand; 10 µM): 20%
COc1ccc(-n2nc(OCCCN3CCCCC3)ccc2=O)cc1  inhibition (ligand displacement; 1 µM): 18.5%
COc1cc(NC(C)=O)c(Cl)cc1C(=O)Nc1nccs1  inhibition (cell-free assay; 10 µM): 1.8%
c1ccc(C2CCN(CCCCn3nnnc3C(c3ccccc3)c3ccccc3)CC2)cc1  inhibition (transporter uptake; inhibitor; HEK293; 1 µM): 66.3%
COC(=O)c1ccc(-n2c(C)cc(C(=O)CSc3ccc(NC(C)=O)cc3)c2C)cc1  inhibition (ligand displacement; radioligand; 10 µM): 50%
Fc1ccc(C(c2ccc(F)cc2)c2nnnn2CCCCN2CCC(c3ccccc3)CC2)cc1  inhibition (transporter uptake; inhibitor; HEK293; 1 µM): 64.4%
N#Cc1cc(Cn2c(N3CCCC3)nc3ccccc32)ccc1F  inhibition (ligand displacement; 10 µM): 39.4%
O[C@@H]1[C@H](O)[C@@H]2C[C@@H]2[C@H]1n1cnc2c(NCc3cccc(Cl)c3)nc(C#Cc3ccc(F)c(F)c3)nc21  inhibition (ligand displacement; radioligand; 10 µM): 51%
Clc1ccc(C(c2ccc(Cl)cc2)c2nnnn2CCCCN2CCC(Cc3ccccc3)CC2)cc1  inhibition (transporter uptake; inhibitor; HEK293; 1 µM): 68.8%
O[C@@H]1[C@H](O)[C@@H]2C[C@@H]2[C@H]1n1cnc2c(NCc3cccc(Cl)c3)nc(C#Cc3ccccc3)nc21  inhibition (ligand displacement; radioligand; 10 µM): 34%
O=C(Nc1ccc(S(=O)(=O)N2CCC(Cl)CC2)cc1)c1ccc([N+](=O)[O-])o1  inhibition (ligand displacement; radioligand; 10 µM): 28%
